Assay results published in ChEMBL document CHEMBL2424551, “Synthesis, in vitro evaluation and molecular modelling of naphthalimide analogue as anticancer agents” (2013).
Calls of active or inactive are those of the source. No cut-off for these calls is given here.

Experiments:
Assay type in all cases: functional
[1] = tested on: DU-145; assay: Growth inhibition of human DU145 cells at 10 uM after 48 hrs by SRB assay; settings: DU-145, 48 h, read-out: GI
Procedure, shortened: (§1)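 Cells grown in RPMI 1640 with 5% FBS and 2 mM L-glutamine, plated at 5000–40,000 cells/well by doubling time and preincubated 24 h (37 °C, 5% CO2); a time-zero plate is TCA-fixed. Single dose added, then 48 h incubation. Fixed with cold TCA, stained with 0.4% SRB, dye solubilized in 10 mM Tris base, absorbance at 515 nm; percent growth vs time-zero and untreated control.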

[2] = tested on: A549; assay: Growth inhibition of human A549 cells at 10 uM after 48 hrs by SRB assay; settings: A549, 48 h, read-out: GI; procedure, shortened: as §1
[3] = tested on: OVCAR-4; assay: Growth inhibition of human OVCAR4 cells at 10 uM after 48 hrs by SRB assay; settings: OVCAR-4, 48 h, read-out: GI; procedure, shortened: as §1
[4] = tested on: SNB-75; assay: Growth inhibition of human SNB75 cells at 10 uM after 48 hrs by SRB assay; settings: SNB-75, 48 h, read-out: GI
Procedure, shortened: (§2)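 NCI 60-cell-line screen with a single 10 µM dose. Cells are grown in RPMI 1640 with 5% FBS and 2 mM L-glutamine, plated at 5000–40,000 cells/well according to doubling time, and preincubated 24 h at 37 °C, 5% CO2; time-zero plates are TCA-fixed at that point. Drug exposure is 48 h. Adherent cells are fixed with cold TCA, stained with 0.4% SRB in 1% acetic acid and read at 515 nm. Percent growth is calculated relative to time-zero and untreated controls and reported as GI%.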

[5] = tested on: COLO 205; assay: Growth inhibition of human COLO205 cells at 10 uM after 48 hrs by SRB assay; settings: COLO 205, 48 h, read-out: GI; procedure, shortened: as §1
[6] = tested on: MDA-MB-468; assay: Growth inhibition of human MDA-MB-468 cells at 10 uM after 48 hrs by SRB assay; procedure, shortened: as §1
[7] = tested on: UACC-257; assay: Growth inhibition of human UACC257 cells at 10 uM after 48 hrs by SRB assay; settings: UACC-257, 48 h, read-out: GI; procedure, shortened: as §2
[8] = tested on: K562; assay: Growth inhibition of human K562 cells at 10 uM after 48 hrs by SRB assay; settings: K562, 48 h, read-out: GI; procedure, shortened: as §1
[9] = tested on: NCI-H23; assay: Growth inhibition of human NCI-H23 cells at 10 uM after 48 hrs by SRB assay; settings: NCI-H23, 48 h, read-out: GI; procedure, shortened: as §1
[10] = tested on: NCI-H226; assay: Growth inhibition of human NCI-H226 cells at 10 uM after 48 hrs by SRB assay; settings: NCI-H226, 48 h, read-out: GI; procedure, shortened: as §1
[11] = tested on: UACC-62; assay: Growth inhibition of human UACC62 cells at 10 uM after 48 hrs by SRB assay; settings: UACC-62, 48 h, read-out: GI; procedure, shortened: as §2
[12] = tested on: RXF 393; assay: Growth inhibition of human RXF393 cells at 10 uM after 48 hrs by SRB assay; settings: RXF 393, 48 h, read-out: GI; procedure, shortened: as §1
[13] = tested on: RPMI-8226; assay: Growth inhibition of human RPMI8226 cells at 10 uM after 48 hrs by SRB assay; settings: RPMI-8226, 48 h, read-out: GI; procedure, shortened: as §1
[14] = tested on: SK-MEL-28; assay: Growth inhibition of human SK-MEL-28 cells at 10 uM after 48 hrs by SRB assay; settings: SK-MEL-28, 48 h, read-out: GI; procedure, shortened: as §1
[15] = tested on: SF-295; assay: Growth inhibition of human SF295 cells at 10 uM after 48 hrs by SRB assay; settings: SF-295, 48 h, read-out: GI; procedure, shortened: as §1
[16] = tested on: MOLT-4; assay: Growth inhibition of human MOLT4 cells at 10 uM after 48 hrs by SRB assay; settings: MOLT-4, 48 h, read-out: GI; procedure, shortened: as §1
[17] = tested on: M14; assay: Growth inhibition of human M14 cells at 10 uM after 48 hrs by SRB assay; settings: M14, 48 h, read-out: GI; procedure, shortened: as §1
[18] = tested on: OVCAR-3; assay: Growth inhibition of human OVCAR3 cells at 10 uM after 48 hrs by SRB assay; settings: OVCAR-3, 48 h, read-out: GI; procedure, shortened: as §1
[19] = tested on: CAKI-1; assay: Growth inhibition of human Caki1 cells at 10 uM after 48 hrs by SRB assay; settings: CAKI-1, 48 h, read-out: GI; procedure, shortened: as §1
[20] = tested on: MDA-MB-231; assay: Growth inhibition of human MDA-MB-231 cells at 10 uM after 48 hrs by SRB assay; settings: MDA-MB-231, 48 h, read-out: GI; procedure, shortened: as §1
[21] = tested on: HOP-92; assay: Growth inhibition of human HOP92 cells at 10 uM after 48 hrs by SRB assay; settings: HOP-92, 48 h, read-out: GI; procedure, shortened: as §1
[22] = tested on: UO-31; assay: Growth inhibition of human UO31 cells at 10 uM after 48 hrs by SRB assay; settings: UO-31, 48 h, read-out: GI; procedure, shortened: as §2
[23] = Growth inhibition of human NCI-ADR-RES cells at 10 uM after 48 hrs by SRB assay; settings: read-out: GI; procedure, shortened: as §1
[24] = tested on: HCT-15; assay: Growth inhibition of human HCT15 cells at 10 uM after 48 hrs by SRB assay; settings: HCT-15, 48 h, read-out: GI; procedure, shortened: as §1
[25] = tested on: SF-268; assay: Growth inhibition of human SF268 cells at 10 uM after 48 hrs by SRB assay; settings: SF-268, 48 h, read-out: GI; procedure, shortened: as §1
[26] = tested on: NCI-H322M; assay: Growth inhibition of human NCI-H322M cells at 10 uM after 48 hrs by SRB assay; settings: read-out: GI; procedure, shortened: as §1
[27] = tested on: A498; assay: Growth inhibition of human A498 cells at 10 uM after 48 hrs by SRB assay; settings: A498, 48 h, read-out: GI; procedure, shortened: as §1
[28] = tested on: ACHN; assay: Growth inhibition of human ACHN cells at 10 uM after 48 hrs by SRB assay; settings: read-out: GI; procedure, shortened: as §1
[29] = tested on: PC-3; assay: Growth inhibition of human PC3 cells at 10 uM after 48 hrs by SRB assay; settings: PC-3, 48 h, read-out: GI; procedure, shortened: as §1
[30] = tested on: SK-OV-3; assay: Growth inhibition of human SKOV3 cells at 10 uM after 48 hrs by SRB assay; settings: SK-OV-3, 48 h, read-out: GI; procedure, shortened: as §2
[31] = tested on: SK-MEL-2; assay: Growth inhibition of human SK-MEL-2 cells at 10 uM after 48 hrs by SRB assay; settings: SK-MEL-2, 48 h, read-out: GI; procedure, shortened: as §1
[32] = tested on: CCRF-CEM; assay: Growth inhibition of human CCRF-CEM cells at 10 uM after 48 hrs by SRB assay; settings: read-out: GI; procedure, shortened: as §1
[33] = tested on: SF-539; assay: Growth inhibition of human SF539 cells at 10 uM after 48 hrs by SRB assay; settings: SF-539, 48 h, read-out: GI; procedure, shortened: as §1
[34] = Growth inhibition of human HCC2998 cells at 10 uM after 48 hrs by SRB assay; settings: HCC 2998, 48 h, read-out: GI; procedure, shortened: as §1
[35] = tested on: IGROV-1; assay: Growth inhibition of human IGROV1 cells at 10 uM after 48 hrs by SRB assay; settings: IGROV-1, 48 h, read-out: GI; procedure, shortened: as §1
[36] = tested on: SR; assay: Growth inhibition of human SR cells at 10 uM after 48 hrs by SRB assay; settings: read-out: GI; procedure, shortened: as §2

Row | Structure (SMILES) | inhibition of growth at 10 µM [1] | inhibition of growth at 10 µM [2] | inhibition of growth at 10 µM [3] | inhibition of growth at 10 µM [4] | inhibition of growth at 10 µM [5] | growth inhibition (GI) [6] | inhibition of growth at 10 µM [8] | inhibition of growth at 10 µM [9] | inhibition of growth at 10 µM [10] | inhibition of growth at 10 µM [11] | inhibition of growth at 10 µM [12] | inhibition of growth at 10 µM [13] | inhibition of growth at 10 µM [14] | inhibition of growth at 10 µM [16] | inhibition of growth at 10 µM [17] | inhibition of growth at 10 µM [18] | inhibition of growth at 10 µM [19] | inhibition of growth at 10 µM [20] | inhibition of growth at 10 µM [21] | inhibition of growth at 10 µM [22] | further results
1 | O=c1c2cccc3c(Nc4ccc(F)cc4)ccc(c32)c2nc3ccccc3n12 | < 20% | < 20% | 24% | 29.2% | < 20% | Active | < 20% | < 20% | < 20% | 32.2% | < 20% | 42.6% | < 20% | < 20% | < 20% | < 20% | 20.1% | 29.1% | 46.8% | 50.8% | inhibition of growth at 10 µM [7]: < 20%; inhibition of growth at 10 µM [15]: < 20%; inhibition of growth at 10 µM [23]: < 20%; inhibition of growth at 10 µM [24]: 28.9%; inhibition of growth at 10 µM [25]: < 20%; inhibition of growth at 10 µM [26]: 32.2%; inhibition of growth at 10 µM [27]: 33.8%; inhibition of growth at 10 µM [28]: < 20%; inhibition of growth at 10 µM [29]: 22.8%; inhibition of growth at 10 µM [30]: < 20%; inhibition of growth at 10 µM [31]: < 20%; inhibition of growth at 10 µM [32]: < 20%; inhibition of growth at 10 µM [33]: < 20%; inhibition of growth at 10 µM [34]: 23.9%
2 | CCCCNc1ccc2c3c1cccc3c(=O)n1c3ccccc3nc21 | < 20% | 23.4% | < 20% | 26.6% | < 20% | Active | 21.2% | 40% | 26.3% | < 20% | < 20% | < 20% | < 20% | 30.6% | < 20% | < 20% | 56.8% | 20.2% | 38.8% | 41.4% | inhibition of growth at 10 µM [35]: 58.2%; inhibition of growth at 10 µM [36]: 84.4%; inhibition of growth at 10 µM [23]: < 20%; inhibition of growth at 10 µM [24]: 23.8%; inhibition of growth at 10 µM [25]: < 20%; inhibition of growth at 10 µM [26]: < 20%; inhibition of growth at 10 µM [27]: < 20%; inhibition of growth at 10 µM [28]: < 20%; inhibition of growth at 10 µM [29]: < 20%; inhibition of growth at 10 µM [30]: < 20%; inhibition of growth at 10 µM [32]: 25%; inhibition of growth at 10 µM [33]: < 20%; inhibition of growth at 10 µM [34]: 26%
